Reference: ChEMBL document CHEMBL2311339, “Identification of GZD824 as an orally bioavailable inhibitor that targets phosphorylated and nonphosphorylated breakpoint cluster region-Abelson (Bcr-Abl) kinase and overcomes clinically acquired mutation-induced resistance against imatinib” (J Med Chem, 2013)
Active and inactive are the calls of the source. The rule behind the calls is not given here.

Tests used:
[1] = Antitumor activity against mouse BA/F3 cells expressing BCR-ABL T315I mutant allografted in SCID mouse assessed as increase in median survival at 20 mg/kg/day, po qd for 10 days; format: functional, BaF3
In short: (§1)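 Ba/F3 Bcr-Abl T315I cells stably carrying firefly luciferase, in saline, were injected i.v. into SCID nude mice (2 × 10^6 cells/0.1 mL). Imaging began 5−7 days later: i.p. D-luciferin, halothane anaesthesia, images after 5 min. Mice were randomised by signal and dosed by oral gavage once daily for 10 days (5, 10, 20 mg/kg/day; imatinib 100 mg/kg; vehicle). Luminescence was quantified; survival by Kaplan−Meier with log-rank test.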

BaF3 [2] = assay: Antitumor activity against mouse BA/F3 cells expressing BCR-ABL T315I mutant allografted in SCID mouse assessed as increased survival at 1 to 20 mg/kg/day, po qd for 10 days; format: functional, organism-based
BaF3 [3] = assay: Antitumor activity against mouse BA/F3 cells expressing BCR-ABL T315I mutant allografted in SCID mouse assessed as suppression of cell proliferation at 1 to 20 mg/kg/day, po qd for 10 days; format: functional, organism-based
BaF3 [4] = assay: Antitumor activity against mouse BA/F3 cells expressing BCR-ABL T315I mutant allografted in SCID mouse assessed as complete suppression of cell proliferation at 20 mg/kg/day, po qd for 10 days; format: functional, organism-based; in short: as §1
BaF3 [5] = assay: Antitumor activity against mouse BA/F3 cells expressing BCR-ABL G250E mutant allografted in po dosed SCID mouse assessed as reduction of hepatosplenomegaly administered qd for 14 days; format: functional, organism-based
BaF3 [6] = assay: Antitumor activity against mouse BA/F3 cells expressing BCR-ABL T315I mutant allografted in po dosed SCID mouse assessed as inhibition of tumor growth administered qd for 14 days; format: functional, organism-based
In short: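 Ba/F3 cells stably expressing Bcr-Abl (wild type or mutant) were grown in RPMI 1640 with 10% FBS and no IL-3, then suspended in saline (2.5 × 10^7 cells/mL) and given as 0.2 mL s.c. in the right flank. Groups were randomised at 100−200 mm3. Once-daily oral gavage for 14 days in DMSO/Cremophor/ethanol/saline vehicle; reference imatinib 50 or 100 mg/kg/day. Volume L × W²/2 every 2 days; n = 10; t test versus vehicle.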

K562 [7] = assay: Antitumor activity against human K562 cells xenografted in mouse assessed as decrease in tumor recurrence at 2 mg/kg, po qd for 20 days; format: functional, organism-based; parameters: dose 2 mg/kg
K562 [8] = assay: Antitumor activity against human K562 cells xenografted in mouse assessed as decrease in tumor recurrence at 5 to 10 mg/kg, po qd for 20 days; format: functional, organism-based
K562 [9] = assay: Antitumor activity against human K562 cells xenografted in mouse assessed as eradication of tumor at 5 to 10 mg/kg, po qd for 6 days; format: functional, organism-based
K562 [10] = assay: Antitumor activity against human K562 cells xenografted in po dosed mouse assessed as inhibition of tumor growth administered qd for 14 days; format: functional, organism-based
In short: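 K562 cells suspended in normal saline (2.5 × 10^7 cells/mL), 0.2 mL injected subcutaneously into the right flank. Mice were randomised once mean tumour volume reached 100−200 mm3. Oral gavage once daily for 14 days, in 1% DMSO/22.5% Cremophor/7.5% ethanol/69% saline. Tumour volume (L × W²/2) and body weight taken every 2 days; recurrence followed 20 days after dosing stopped. n = 10/group; unpaired t test versus vehicle.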

[11] = biological target: Voltage-gated inwardly rectifying potassium channel KCNH2 (Homo sapiens, UniProt Q12809); assay: Inhibition of human ERG expressed in CHO cells at up to 30 uM after 2.5 hrs by Rb+ efflux assay; format: cell-based
Sequence of Voltage-gated inwardly rectifying potassium channel KCNH2 (Q12809 whole entry): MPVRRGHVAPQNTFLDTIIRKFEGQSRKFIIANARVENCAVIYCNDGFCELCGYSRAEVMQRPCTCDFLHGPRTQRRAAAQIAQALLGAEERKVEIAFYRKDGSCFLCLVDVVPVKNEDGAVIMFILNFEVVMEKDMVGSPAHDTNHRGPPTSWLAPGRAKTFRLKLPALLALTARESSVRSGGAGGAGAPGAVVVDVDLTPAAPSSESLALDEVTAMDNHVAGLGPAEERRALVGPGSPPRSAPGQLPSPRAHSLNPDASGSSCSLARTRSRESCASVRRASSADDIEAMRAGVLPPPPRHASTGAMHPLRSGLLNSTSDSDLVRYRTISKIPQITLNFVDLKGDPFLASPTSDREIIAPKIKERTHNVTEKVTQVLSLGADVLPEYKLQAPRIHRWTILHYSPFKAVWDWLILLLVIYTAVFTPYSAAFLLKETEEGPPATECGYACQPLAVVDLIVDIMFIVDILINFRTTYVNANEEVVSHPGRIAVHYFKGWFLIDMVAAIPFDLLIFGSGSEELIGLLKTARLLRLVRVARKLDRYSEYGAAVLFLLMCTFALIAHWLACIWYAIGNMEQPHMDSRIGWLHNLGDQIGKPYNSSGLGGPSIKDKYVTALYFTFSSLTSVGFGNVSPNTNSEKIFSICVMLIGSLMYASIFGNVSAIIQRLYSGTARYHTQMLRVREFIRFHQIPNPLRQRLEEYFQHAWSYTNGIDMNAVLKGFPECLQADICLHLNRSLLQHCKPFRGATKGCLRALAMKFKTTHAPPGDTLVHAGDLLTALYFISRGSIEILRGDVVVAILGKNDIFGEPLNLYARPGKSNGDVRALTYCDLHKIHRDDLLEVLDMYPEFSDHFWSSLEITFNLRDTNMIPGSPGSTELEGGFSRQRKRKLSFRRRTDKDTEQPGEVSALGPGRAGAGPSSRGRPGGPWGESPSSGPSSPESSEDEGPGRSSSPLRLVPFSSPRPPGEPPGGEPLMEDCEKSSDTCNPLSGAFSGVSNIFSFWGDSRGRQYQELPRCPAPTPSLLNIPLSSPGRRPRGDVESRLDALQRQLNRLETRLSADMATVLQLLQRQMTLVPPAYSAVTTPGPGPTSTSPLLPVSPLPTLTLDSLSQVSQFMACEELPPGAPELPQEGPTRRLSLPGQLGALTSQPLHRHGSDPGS

Rattus norvegicus = assay: Volume of distribution at steady state in rat at 25 mg/kg, po; format: ADME, organism-based; parameters: dose 25 mg/kg, route oral; settings: in vivo
In short: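 Test compound given to rats as its bismesylate salt in a single dose, 5 mg/kg iv or 25 mg/kg by mouth. Plasma drug levels were monitored after dosing, and PK parameters including Vss were reported per route.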

HL-60 = assay: Cytotoxicity against human HL60 cells […] assessed as growth inhibition after 72 hrs by CCK-8 assay; format: functional, cell-based; settings: HL-60, 72 h
In short: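 Log-phase human leukemia cells were seeded at about 3000 cells/well and treated 24 h later for 72 h. CCK-8 was then incubated with the cells for 3 h and read as OD450 − OD650. Viability was normalized to vehicle wells and cell-free blanks, and IC50 taken as the mean of three experiments.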

[12] = Cytotoxicity against mouse BA/F3 cells expressing BCR-ABL E359V mutant assessed as growth inhibition after 72 hrs by CCK-8 assay; settings: BaF3, 72 h
[13] = Cytotoxicity against mouse BA/F3 cells expressing BCR-ABL E255K mutant assessed as growth inhibition after 72 hrs by CCK-8 assay; settings: BaF3, 72 h
[14] = Cytotoxicity against mouse BA/F3 cells expressing BCR-ABL E255V mutant assessed as growth inhibition after 72 hrs by CCK-8 assay; settings: BaF3, 72 h
[15] = Cytotoxicity against mouse BA/F3 cells expressing BCR-ABL Y253H mutant assessed as growth inhibition after 72 hrs by CCK-8 assay; settings: BaF3, 72 h
[16] = biological target: Proto-oncogene tyrosine-protein kinase Src (Homo sapiens) (UniProt P12931); assay: Binding affinity to SRC (unknown origin) at 10 nM after 2 hrs by FRET assay
Sequence of Proto-oncogene tyrosine-protein kinase Src (Homo sapiens) (P12931 2-536 limits assumed): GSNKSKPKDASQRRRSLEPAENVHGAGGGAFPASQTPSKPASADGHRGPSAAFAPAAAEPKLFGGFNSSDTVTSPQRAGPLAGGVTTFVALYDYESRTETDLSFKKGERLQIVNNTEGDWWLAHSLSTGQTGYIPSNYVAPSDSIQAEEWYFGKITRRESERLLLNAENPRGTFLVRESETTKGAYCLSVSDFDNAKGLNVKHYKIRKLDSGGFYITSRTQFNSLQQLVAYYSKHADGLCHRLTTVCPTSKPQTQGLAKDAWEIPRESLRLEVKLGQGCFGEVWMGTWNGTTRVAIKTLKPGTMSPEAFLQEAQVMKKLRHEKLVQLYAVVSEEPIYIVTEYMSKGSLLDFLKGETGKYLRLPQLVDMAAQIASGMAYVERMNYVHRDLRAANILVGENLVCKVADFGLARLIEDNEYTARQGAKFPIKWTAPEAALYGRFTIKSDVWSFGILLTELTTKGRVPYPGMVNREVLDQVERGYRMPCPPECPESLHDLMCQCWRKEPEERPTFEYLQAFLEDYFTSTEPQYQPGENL

[17] = biological target: Platelet-derived growth factor receptor alpha (Homo sapiens) (UniProt P16234); assay: Binding affinity to PDGFRalpha (unknown origin) at 10 nM after 2 hrs by FRET assay
Sequence of Platelet-derived growth factor receptor alpha (Homo sapiens) (P16234 whole entry): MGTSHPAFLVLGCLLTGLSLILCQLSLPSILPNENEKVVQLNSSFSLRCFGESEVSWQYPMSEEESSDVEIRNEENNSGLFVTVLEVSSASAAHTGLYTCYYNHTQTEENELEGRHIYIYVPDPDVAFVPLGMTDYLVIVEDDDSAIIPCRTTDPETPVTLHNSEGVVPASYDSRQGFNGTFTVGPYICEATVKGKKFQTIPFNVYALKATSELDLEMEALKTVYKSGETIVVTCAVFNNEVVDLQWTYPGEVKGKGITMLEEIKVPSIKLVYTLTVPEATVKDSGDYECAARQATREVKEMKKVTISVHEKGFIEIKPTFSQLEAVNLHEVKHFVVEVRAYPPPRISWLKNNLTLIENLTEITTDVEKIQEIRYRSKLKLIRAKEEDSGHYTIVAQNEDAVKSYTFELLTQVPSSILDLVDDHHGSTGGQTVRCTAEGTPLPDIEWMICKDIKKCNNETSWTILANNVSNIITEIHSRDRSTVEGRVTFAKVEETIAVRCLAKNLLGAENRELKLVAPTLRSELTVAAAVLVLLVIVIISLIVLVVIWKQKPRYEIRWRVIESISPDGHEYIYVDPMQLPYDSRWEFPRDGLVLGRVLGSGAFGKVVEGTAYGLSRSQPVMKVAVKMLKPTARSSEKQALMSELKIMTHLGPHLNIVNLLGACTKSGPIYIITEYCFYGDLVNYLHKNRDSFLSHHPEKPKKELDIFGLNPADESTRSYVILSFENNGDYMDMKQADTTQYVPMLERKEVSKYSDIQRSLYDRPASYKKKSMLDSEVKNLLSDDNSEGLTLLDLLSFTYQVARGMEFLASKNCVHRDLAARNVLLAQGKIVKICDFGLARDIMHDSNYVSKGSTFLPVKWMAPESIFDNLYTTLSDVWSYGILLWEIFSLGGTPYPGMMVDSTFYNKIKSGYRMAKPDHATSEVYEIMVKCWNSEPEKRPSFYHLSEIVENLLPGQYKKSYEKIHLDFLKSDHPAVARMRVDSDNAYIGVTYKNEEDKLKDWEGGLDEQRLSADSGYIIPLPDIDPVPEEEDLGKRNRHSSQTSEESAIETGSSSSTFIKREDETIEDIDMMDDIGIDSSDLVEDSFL

[18] = biological target: Receptor-type tyrosine-protein kinase FLT3 (Homo sapiens) (UniProt P36888); assay: Binding affinity to FLT3 (unknown origin) at 10 nM after 2 hrs by FRET assay
Sequence of Receptor-type tyrosine-protein kinase FLT3 (Homo sapiens) (P36888 whole entry): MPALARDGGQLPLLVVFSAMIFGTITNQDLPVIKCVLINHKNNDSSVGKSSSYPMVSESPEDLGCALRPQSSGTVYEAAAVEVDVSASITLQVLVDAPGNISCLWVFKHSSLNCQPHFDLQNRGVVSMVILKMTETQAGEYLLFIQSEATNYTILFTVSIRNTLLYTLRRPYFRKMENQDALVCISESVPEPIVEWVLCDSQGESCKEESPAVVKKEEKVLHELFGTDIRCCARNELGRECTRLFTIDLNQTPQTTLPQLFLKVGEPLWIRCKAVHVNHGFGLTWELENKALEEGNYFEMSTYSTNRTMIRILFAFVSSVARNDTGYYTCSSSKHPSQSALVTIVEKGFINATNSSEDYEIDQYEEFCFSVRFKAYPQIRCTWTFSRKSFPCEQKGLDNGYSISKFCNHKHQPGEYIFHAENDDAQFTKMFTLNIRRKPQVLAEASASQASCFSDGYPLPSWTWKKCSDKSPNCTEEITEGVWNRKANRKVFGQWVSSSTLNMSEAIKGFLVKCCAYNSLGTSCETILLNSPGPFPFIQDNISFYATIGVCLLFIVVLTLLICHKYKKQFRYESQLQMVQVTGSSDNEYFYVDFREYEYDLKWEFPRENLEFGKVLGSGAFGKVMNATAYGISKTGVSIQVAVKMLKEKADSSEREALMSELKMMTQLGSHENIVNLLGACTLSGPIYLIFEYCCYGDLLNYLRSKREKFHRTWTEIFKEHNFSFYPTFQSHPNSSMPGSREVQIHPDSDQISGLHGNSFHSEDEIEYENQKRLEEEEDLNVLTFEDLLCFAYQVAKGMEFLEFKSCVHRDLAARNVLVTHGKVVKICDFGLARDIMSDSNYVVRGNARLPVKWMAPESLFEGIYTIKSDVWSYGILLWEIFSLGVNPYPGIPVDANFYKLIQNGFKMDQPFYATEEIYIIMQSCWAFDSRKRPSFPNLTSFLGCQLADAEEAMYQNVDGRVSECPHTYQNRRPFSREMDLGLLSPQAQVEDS

[19] = biological target: T1, Tyrosine-protein kinase ABL1 (Homo sapiens, UniProt P00519, E255K); assay: Binding affinity to phosphorylated ABL1 E255K mutant (unknown origin) after 1 hr
[20] = biological target: T2, Tyrosine-protein kinase ABL1 (Homo sapiens, UniProt P00519, T315I); assay: Binding affinity to phosphorylated ABL1 T315I mutant (unknown origin) after 1 hr
[21] = biological target: Tyrosine-protein kinase ABL1 (Homo sapiens, UniProt P00519, Q252H); assay: Binding affinity to non phosphorylated ABL1 Q252H mutant (unknown origin) after 1 hr
[22] = biological target: Tyrosine-protein kinase ABL1 (Homo sapiens, UniProt P00519, Y253F); assay: Inhibition of human recombinant ABL1 Y253F mutant expressed in insect cells after 30 mins by FRET assay; format: cell-based
[23] = biological target: Tyrosine-protein kinase ABL1 (Homo sapiens, UniProt P00519, G250E); format: cell-based
[24] = biological target: T1, Tyrosine-protein kinase ABL1; assay: Inhibition of human recombinant ABL1 E255K mutant expressed in insect cells after 30 mins by FRET assay; format: cell-based
[25] = biological target: T2, Tyrosine-protein kinase ABL1; format: cell-based
[26] = biological target: Tyrosine-protein kinase ABL1 (Homo sapiens, UniProt P00519); assay: Inhibition of human recombinant wild type ABL1 expressed in insect cells after 30 mins by FRET assay; format: cell-based
[27] = Cytotoxicity against mouse BA/F3 cells expressing wild type BCR-ABL assessed as growth inhibition after 72 hrs by CCK-8 assay; settings: BaF3, 72 h

For Cc1ccc(C(=O)Nc2ccc(CN3CCN(C)CC3)c(C(F)(F)F)c2)cc1C#Cc1cnc2[nH]ncc2c1 [OLVEREMBATINIB], the Survival [1] was 31.9 days, the Activity (BaF3 [2]) was “Dose-dependent effect” and the Activity (BaF3 [3]) was “Dose-dependent effect”. For the same compound, the Activity (BaF3 [4]) was “Active”, the Activity (BaF3 [5]) was “Active” and the TGI (BaF3 [6]) was “Active”. For the same compound, the Activity (K562 [7]) was “inactive”, the Activity (K562 [8]) was “Active” and the Activity (K562 [9]) was “Active”. The TGI (K562 [10]) was “Dose-dependent effect”, the “inhibition (INH)” value [11] was “Not Active” and the Vdss (Rattus norvegicus) was 53.2 L/kg. It also gave an IC50 (HL-60) of 349 nM, an IC50 [12] of 2.3 nM and an IC50 [13] of 3.5 nM. The IC50 [14] was 8.1 nM, the IC50 [15] was 3 nM and the Activity [16] was “inactive”. For the same compound, the Activity [17] was “inactive”, the Activity [18] was “inactive” and the Kd [19] was 0.28 nM. It also gave a Kd [20] of 3.2 nM, a Kd [21] of 0.46 nM and an IC50 [22] of 0.35 nM. The IC50 [23] was 0.71 nM, the IC50 [24] was 0.27 nM and the IC50 [25] was 0.68 nM. For the same compound, the IC50 [26] was 0.34 nM and the IC50 [27] was 1 nM.
